Bioassay records as filed in PubChem BioAssay.
SUMO HTRF inh = blocks human SUMOylation mediated by UBC9 | HTRF SUMOylation assay, SAE1/SAE2 + UBC9, in vitro | inhibition, % at 35 µM | 290,000 tested, 0.36% active | AID 2006; in the data active = inhibition above about 50%, passing the limit was not always enough
Target sequence (P63279 whole entry, looked up): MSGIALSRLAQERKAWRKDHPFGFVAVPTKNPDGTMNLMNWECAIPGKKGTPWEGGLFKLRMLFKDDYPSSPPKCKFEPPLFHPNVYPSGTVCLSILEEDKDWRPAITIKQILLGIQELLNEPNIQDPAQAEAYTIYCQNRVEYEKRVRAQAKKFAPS
PAD4 FP inh = inhibitors of human PAD4. Q9UM07. recombinant PAD4, RCA probe fluorescence polarization. inhibition, % at 6.36 µM. 330,000 tested, 0.41% active. AID 485272;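 active = percent inhibition above a cutoff equal to the mean of all tested compounds plus 3 SD, cut at about 15% in these data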
Apaf1 inhib = blocks human Apaf-1 apoptosome activity. O14727. reconstituted apoptosome caspase-3 activity, DEVD-Rh110 fluorescence. inhibition, % at 20 µM. 330,000 tested, 0.71% active. AID 489030; active = inhibition of at least 40% at 20 µM
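Material: reconstituted apoptosome with Apaf-1, cytochrome c, caspase-9, procaspase-3, dATP. Technique: Rh110 fluorescence intensity. Buffer or medium: pH 7.5 Hepes buffer with CHAPS, BSA, DTT. Times: 30 min plus 50 min, RT.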
GSTO1 inh = counter-screen for RBBP9 inhibitors: inhibitors of human GSTO1; inhibition, % at 5.96 µM; 300,000 tested, 1.1% active; recombinant GSTO1, activity-based probe fluorescence polarization; P78417;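 active = inhibition above the campaign mean inhibition plus 3 SD, cut at about 35% in these data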
Target sequence (P78417 whole entry, looked up): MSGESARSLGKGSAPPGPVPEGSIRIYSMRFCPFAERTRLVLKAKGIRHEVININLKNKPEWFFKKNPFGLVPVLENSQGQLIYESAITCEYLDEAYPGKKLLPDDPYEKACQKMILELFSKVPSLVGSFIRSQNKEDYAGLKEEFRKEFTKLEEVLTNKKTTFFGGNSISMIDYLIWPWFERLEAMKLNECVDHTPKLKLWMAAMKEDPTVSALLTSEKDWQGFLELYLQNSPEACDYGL
Rin1-Abl PPI inh = human Rin1-Abl interaction inhibition; 360,000 tested, 0.4% active; TR-FRET Rin1/Abl binding, biochemical; inhibition, % at 7.35 µM; P00519+Q13671; in the data active = inhibition above about 5%, passing the limit was not always enough
UBC13 polyUb = human UBC13 polyubiquitination inhibition | AID 485273 | 330,000 tested, 0.47% active | inhibition, % at 20 µM | UBC13 polyubiquitin chain formation, TR-FRET; in the data active = inhibition above about 45%, passing the limit was not always enough
Target sequence (P61088 whole entry, looked up): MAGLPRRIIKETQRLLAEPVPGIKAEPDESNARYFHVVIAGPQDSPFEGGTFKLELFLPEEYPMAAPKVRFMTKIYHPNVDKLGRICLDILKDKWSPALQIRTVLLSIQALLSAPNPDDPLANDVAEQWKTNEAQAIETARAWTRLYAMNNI
GSTO1 confirm = confirmation of human GSTO1 inhibitors | 2,400 tested, 54% active | inhibition, % at 5.96 µM | recombinant GSTO1, probe fluorescence polarization | shares compounds with GSTO1 inh;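 active = inhibition above the primary screen's cutoff, its mean inhibition plus 3 SD, cut at about 35% in these data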;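 note: loss of polarization as inhibitors block binding of rhodamine sulfonate ester activity probe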
GSTO1 recomb ABPP = GSTO1 (human) inhibition by gel ABPP. shares compounds with GSTO1 inh. recombinant GSTO1, gel ABPP SE-Rh probe fluorescence. inhibition, % at 1 µM. 130 tested, 30% active;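 active = inhibition of the enzyme GSTO1 above about 75%, limit read from the data; inactive = inhibition below that limit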
PAD4 FP conf = confirmation of human PAD4 inhibitors; shares compounds with PAD4 FP inh; recombinant PAD4, RCA probe fluorescence polarization; inhibition, % at 6.36 µM; 1,200 tested, 28% active;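 active = mean inhibition across replicates above the hit cutoff set by the earlier primary screen, cut at about 15% in these data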;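 note: inhibitors block active-site labeling by the probe so polarization falls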
Each line names hits and unclear results; the compound was inactive in the other large screens (follow-up assays come after a bar, where shown). This is a sample that favours compounds with a hit; in the whole collection about 2.2% have one here.

COCC(C)OC(=O)c1c(N)n(Cc2ccco2)c2nc3ccccc3nc12 (configuration not stated)	Apaf1 inhib 61, GSTO1 inh 59 | GSTO1 confirm inactive
COc1cc(CN=Cc2c(O)n(C(C)(C)C)c(=O)[nH]c2=O)cc(OC)c1	none
CCCCCn1c(N)c(C(=O)NCCN2CCOCC2)c2nc3ccccc3nc21	none
Cc1cc(C)cc(N2C(=O)NC(=O)/C(=C\c3cccn3-c3ccccc3)C2=O)c1	none
CCOC(=O)C(NC(=O)CCl)(Nc1ccc(C(O)(C(=O)OCC)C(F)(F)F)cc1)C(F)(F)F (configuration not stated)	GSTO1 inh 53 | GSTO1 confirm 74
CNCCc1ccc(O)c(O)c1	GSTO1 inh 73 (no result: SUMO HTRF inh) | GSTO1 confirm inactive
OC(CNCCc1c[nH]c2ccccc12)c1ccccc1 (configuration not stated)	none
O=[N+]([O-])c1cc(S(=O)(=O)c2ccc(O)c([N+](=O)[O-])c2)ccc1O	GSTO1 inh 40 | GSTO1 confirm 49
CCn1nc(-c2cccs2)nc2c(=O)n(C)c(=O)nc1-2	SUMO HTRF inh 101, Rin1-Abl PPI inh 20 (no result: PAD4 FP inh, Apaf1 inhib, GSTO1 inh, UBC13 polyUb)
Cn1ccc(NC(=O)CCl)n1	GSTO1 inh 62 | GSTO1 confirm 85
C=CCN1C(=O)NC(=O)/C(=C\c2ccc(-c3ccccc3[N+](=O)[O-])o2)C1=O	none
Nc1c(C(=O)NCc2ccco2)c2nc3ccccc3nc2n1Cc1ccccc1	SUMO HTRF inh 101
CCOc1cc2c(cc1OCC)-n1cccc1C(c1cccc(OCC)c1O)NC2 (configuration not stated)	none
CN[C@@H]1C[C@@H](c2ccc(Cl)c(Cl)c2)c2ccccc21	UBC13 polyUb 46 (no result: Rin1-Abl PPI inh)
COc1cccc(N2C(=O)NC(=O)/C(=C/c3ccc([N+](=O)[O-])s3)C2=O)c1	GSTO1 inh 44 | GSTO1 confirm 36
Cc1ccc(S(=O)(=O)N2CN3CCN(C3)C2)cc1	none
CCN(CC)c1ccc(N=Cc2c(O)[nH]c(=O)[nH]c2=O)cc1	PAD4 FP inh 26, GSTO1 inh 56 | GSTO1 confirm inactive
COc1ccc(N2C(=O)NC(=O)/C(=C\c3ccc([N+](=O)[O-])s3)C2=O)cc1	none
CCCOC(=O)c1c(N)n(Cc2cccs2)c2nc3ccccc3nc12	GSTO1 inh 42 | GSTO1 confirm inactive
Cc1cccc(-n2c(O)c(C)c(=O)[nH]c2=S)c1	none (no result: PAD4 FP inh, Apaf1 inhib, GSTO1 inh, UBC13 polyUb)
C[C@]12CCC3C(CC[C@H]4C[C@H](O)CC[C@]34C)C1[C@@H](O)[C@@H](O)[C@@H]2O (some centres not stated)	none (no result: SUMO HTRF inh, GSTO1 inh)
CC(C)CCOC(=O)c1c(N)n(CC2CCCO2)c2nc3ccccc3nc12 (configuration not stated)	GSTO1 inh 53 | GSTO1 confirm inactive
O=S(=O)(c1ccccc1)N1CC1c1ccccc1 (configuration not stated)	none
Cc1cc(C(=O)Nc2ccccc2)nn1C(C)(C)C	none
COP(=O)(OC)C(NC(=O)/C=C/c1ccccc1)C(Cl)(Cl)Cl (configuration not stated)	GSTO1 inh 39 | GSTO1 confirm 69
Cc1ccc(S(=O)(=O)N2CC2(C)CCl)cc1 (configuration not stated)	GSTO1 inh 44 | GSTO1 confirm 67 | GSTO1 recomb ABPP inactive
O=C1C=Cc2ccccc2C1=O	Apaf1 inhib 62 (no result: Rin1-Abl PPI inh)
CCOC(=O)c1c(NC(=O)c2c(N)n(CCCOC)c3nc4ccccc4nc23)sc2c1CCCC2	none
Cc1cc(=O)[nH]c(CCl)n1	GSTO1 inh 67 | GSTO1 confirm 90 | GSTO1 recomb ABPP inactive
CCOC(=O)c1cncn1[C@@H](C)c1ccccc1	none (no result: SUMO HTRF inh)
Cc1ccc(/C=C2\C(=O)NC(=S)N(c3ccc(F)cc3)C2=O)o1	none (no result: PAD4 FP inh, GSTO1 inh)
O=C1NC(=O)N(Cc2ccco2)C(=O)/C1=C/c1ccc(-c2cccc([N+](=O)[O-])c2)o1	GSTO1 inh 40 (no result: SUMO HTRF inh) | GSTO1 confirm inactive
O=C(CCl)Nc1nccs1	GSTO1 inh 92 | GSTO1 confirm 99
COC(=O)C1=C(c2ccc(F)cc2OCc2ccccc2)C[C@@H]2CC[C@H]1N2C(=O)N1CCCC1	none (no result: SUMO HTRF inh, GSTO1 inh)
C[C@@H]1CN([C@@H](C)CO)C(=O)CCCn2nncc2CO[C@H]1CN(C)C(=O)Oc1ccc2ccccc2c1	none (no result: SUMO HTRF inh, PAD4 FP inh, Apaf1 inhib, GSTO1 inh, UBC13 polyUb)
Cc1nc(Cl)sc1C(=O)Nc1ccc2ccccc2c1	GSTO1 inh 55 | GSTO1 confirm 54
Cc1c(N=Nc2c(O)[nH]c(=S)[nH]c2=O)c(=O)n(-c2ccccc2)n1C	GSTO1 inh 57 | GSTO1 confirm inactive
CCOc1ccc(-n2c(-c3cccs3)nc3ccccc3c2=O)cc1	none
CCN(CC)c1ccc(N=Cc2c(O)n(-c3ccccc3)c(=O)[nH]c2=O)cc1	PAD4 FP inh 18, GSTO1 inh 42 | GSTO1 confirm inactive | PAD4 FP conf inactive
CC12CC(=O)C3C(CCC4CC(=O)C=CC43C)C1CCC2=O (configuration not stated)	none (no result: SUMO HTRF inh, PAD4 FP inh, Apaf1 inhib, GSTO1 inh, UBC13 polyUb)
Nc1c(C(=O)OC2CCCCC2)c2nc3ccccc3nc2n1CC1CCCO1 (configuration not stated)	GSTO1 inh 42 | GSTO1 confirm inactive
CCOc1ccc(-n2c(O)c(N=Nc3c(C)n(C)n(-c4ccccc4)c3=O)c(=O)[nH]c2=O)cc1	none
Cc1cc(NC(=O)CCl)nn1C	GSTO1 inh 85 | GSTO1 confirm 86
CC(C)[C@H]1C(=O)N2CCC[C@H]2[C@]2(O)O[C@](NC(=O)[C@@H]3C=C4c5cccc6[nH]cc(c56)C[C@H]4N(C)C3)(C(C)C)C(=O)N12	PAD4 FP inh 29, Apaf1 inhib 95, GSTO1 inh 59 | GSTO1 confirm inactive | PAD4 FP conf inactive
C=CCN1C(=O)/C(=C/c2cccs2)C(=O)NC1=S	none (no result: Apaf1 inhib, UBC13 polyUb)
Cc1cc(NC(=O)CCl)on1	GSTO1 inh 73 | GSTO1 confirm 99
Cc1ccc(Cn2ccccc2=N)cc1	none (no result: PAD4 FP inh, Apaf1 inhib, GSTO1 inh, UBC13 polyUb)
CCCN1CCC(NC2CCC(O)CC2)CC1 (configuration not stated)	none
COc1ccc(CN2C(=O)NC(=O)/C(=C/c3ccc([N+](=O)[O-])s3)C2=O)cc1	none
